Converted amounts (≈) assume the structure as drawn.

The assay has as its system Mycobacterium tuberculosis. Kind of assay: Antimicrobial activity against multidrug-resistant Mycobacterium tuberculosis C110/09 after 4 weeks. It counts as functional. The note with it: C110/09, 672 h. The method, boiled down: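 L-J proportion method against an MDR clinical isolate resistant to rifampicin, pyrazinamide and isoniazid. Drug in 64, 128 and 256 µg mL-1 dilutions in LJ medium slants, set overnight. Inoculated with 4 mg mL-1 suspension by 3 mm loop, 37 °C, 4 weeks. MIC is the lowest concentration fully inhibiting growth, by CFU versus controls (medium, inoculated, DMSO). Three independent determinations.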
For the compound `CCc1ccc(C2C(C(=O)Nc3ccccc3)=C(C)NC(C)=C2C(=O)Nc2ccccc2)cc1`, the minimal inhibitory concentration (MIC) (usually the smallest concentration in the dilution series that meets the test's criterion for growth inhibition) was over 256 µg/mL.

In the case of `CC1=C(C(=O)Nc2ccc(C)cc2)C(c2ccccn2)C(C(=O)Nc2ccc(C)cc2)=C(C)N1`, the minimum inhibitory concentration (MIC) was over 256 µg/mL.

As for `CC1=C(C(=O)Nc2ccc(C)cc2)C(c2ccc[nH]2)C(C(=O)Nc2ccc(C)cc2)=C(C)N1`, the MIC came out at 128 µg/mL (≈ 291 µM).

In the case of `CC1=C(C(=O)Nc2ccccc2C)C(c2ccccn2)C(C(=O)Nc2ccccc2C)=C(C)N1`, the minimum inhibitory concentration (MIC) is 256 µg/mL (≈ 566 µM).

Take `NC(=O)c1cnccn1` [PYRAZINAMIDE]: the minimum inhibitory concentration (MIC) is 128 µg/mL (≈ 1040 µM).
